Laboratory results taken from ChEMBL document CHEMBL3425486, “Lathyrol diterpenes as modulators of P-glycoprotein dependent multidrug resistance: structure-activity relationship studies on Euphorbia factor L3 derivatives” (J Med Chem, 2015).

Experiments:
[1] = target: ATP-dependent translocase ABCB1 (Homo sapiens, UniProt P08183); experiment: Inhibition of P-gp in human MCF7/ADR cells assessed as reversal of multidrug resistance by measuring relative enhancement intensity for adriamycin-induced cytotoxicity at 10 uM after 48 hrs by SRB colorimetric assay; type: cell-based; parameters: scale not given: the % may be the effect or the level left; conditions: nci/adr-res
ATP-dependent translocase ABCB1, sequence (P08183 whole entry): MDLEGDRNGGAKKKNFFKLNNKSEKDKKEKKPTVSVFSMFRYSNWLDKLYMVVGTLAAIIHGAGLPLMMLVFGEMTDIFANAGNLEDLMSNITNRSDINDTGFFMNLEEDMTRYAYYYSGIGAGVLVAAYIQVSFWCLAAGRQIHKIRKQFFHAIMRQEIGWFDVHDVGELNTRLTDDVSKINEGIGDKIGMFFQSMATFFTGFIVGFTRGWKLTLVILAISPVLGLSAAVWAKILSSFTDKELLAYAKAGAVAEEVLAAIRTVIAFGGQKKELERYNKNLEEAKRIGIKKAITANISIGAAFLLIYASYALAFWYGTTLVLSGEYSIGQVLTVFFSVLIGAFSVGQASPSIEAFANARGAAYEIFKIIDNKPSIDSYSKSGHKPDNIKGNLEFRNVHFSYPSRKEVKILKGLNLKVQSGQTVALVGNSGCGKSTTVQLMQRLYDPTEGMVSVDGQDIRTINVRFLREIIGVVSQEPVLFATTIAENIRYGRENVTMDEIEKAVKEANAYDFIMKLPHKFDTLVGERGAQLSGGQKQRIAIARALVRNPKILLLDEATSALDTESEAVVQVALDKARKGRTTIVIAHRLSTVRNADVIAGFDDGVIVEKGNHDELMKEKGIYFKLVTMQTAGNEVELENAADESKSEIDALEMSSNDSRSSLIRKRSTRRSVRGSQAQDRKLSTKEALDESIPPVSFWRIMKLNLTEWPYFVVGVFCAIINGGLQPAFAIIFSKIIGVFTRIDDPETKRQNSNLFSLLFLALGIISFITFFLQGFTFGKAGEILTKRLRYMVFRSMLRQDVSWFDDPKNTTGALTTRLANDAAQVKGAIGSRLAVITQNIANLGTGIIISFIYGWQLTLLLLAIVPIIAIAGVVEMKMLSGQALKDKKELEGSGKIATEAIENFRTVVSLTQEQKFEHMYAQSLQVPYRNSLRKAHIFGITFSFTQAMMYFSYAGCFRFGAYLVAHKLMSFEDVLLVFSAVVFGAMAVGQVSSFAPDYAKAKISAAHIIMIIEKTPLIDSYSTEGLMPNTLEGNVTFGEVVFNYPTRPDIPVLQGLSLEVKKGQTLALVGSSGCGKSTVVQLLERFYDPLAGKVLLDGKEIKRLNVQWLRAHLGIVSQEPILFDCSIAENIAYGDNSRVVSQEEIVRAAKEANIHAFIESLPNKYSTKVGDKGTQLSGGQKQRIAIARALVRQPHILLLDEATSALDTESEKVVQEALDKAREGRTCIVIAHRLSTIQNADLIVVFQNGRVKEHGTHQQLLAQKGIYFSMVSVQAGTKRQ

[2] = Cytotoxicity against human MCF7/ADR cells assessed as reduction in cell viability after 48 hrs by SRB colorimetric assay; type: functional, cell-based; conditions: NCI/ADR-RES
Outline: (§1)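 MCF-7 from ATCC and its stepwise ADR-selected resistant subline, grown in RPMI-1640 with 10% FBS and penicillin/streptomycin at 37 °C, 5% CO2. 1 × 10^4 cells/well exposed to graded compound concentrations for 48 h. Cells fixed with 10% TCA, stained with 0.4% SRB in 1% acetic acid, dye extracted with 10 mM Tris base, OD read at 490 nm. Taxol positive control.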

NCI/ADR-RES = experiment: Inhibition of P-gp in human MCF7/ADR cells assessed as reversal of multidrug resistance at 10 uM by measuring ratio of EC50(adriamycin)/EC50(adriamycin + compound) after 48 hrs by SRB colorimetric assay; type: cell-based
MCF7 = experiment: Cytotoxicity against human MCF7 cells assessed as reduction in cell viability after 48 hrs by SRB colorimetric assay; type: functional, cell-based; conditions: MCF7, 48 h; outline: as §1
[3] = Inhibition of P-gp in human MCF7/ADR cells assessed as reversal of multidrug resistance at 10 uM by measuring EC50 for adriamycin-induced cytotoxicity after 48 hrs by SRB colorimetric assay; conditions: nci/adr-res

C=C1CC[C@H]2[C@@H]([C@@H]3O[C@]4(C[C@H](C)[C@H](OC(=O)CCc5ccccc5)[C@@H]4[C@H]1OC(=O)CCc1ccccc1)C(=O)[C@@H]3C)C2(C)C
Activity [1]: 8.3%
IC50 [2]: 40.1 µM
Ratio EC50 (NCI/ADR-RES): 1.6
IC50 (MCF7): 14.2 µM

C=C1CC[C@H]2[C@@H](/C=C(\C)C(=O)[C@@]3(O)C[C@H](C)[C@H](OC(=O)/C=C/c4ccccc4)[C@@H]3[C@H]1OC(=O)c1ccccc1)C2(C)C
Activity [1]: 12.1%
IC50 [2]: 42.1 µM
Ratio EC50 (NCI/ADR-RES): 9.8
IC50 (MCF7): 14.2 µM

C=C1CC[C@H]2[C@@H]([C@@H]3O[C@]4(C[C@H](C)[C@H](OC(=O)c5ccccc5)[C@@H]4[C@H]1OC(=O)c1ccccc1)C(=O)[C@@H]3C)C2(C)C
Activity [1]: 6.8%
IC50 [2]: > 100 µM
Ratio EC50 (NCI/ADR-RES): 3.2
IC50 (MCF7): 25.2 µM

C=C1CC[C@H]2[C@@H]([C@@H]3O[C@]4(C[C@H](C)[C@H](OC(=O)Cc5cccc6ccccc56)[C@@H]4[C@H]1OC(=O)Cc1cccc4ccccc14)C(=O)[C@H]3C)C2(C)C
Activity [1]: 10.4%
IC50 [2]: > 100 µM
Ratio EC50 (NCI/ADR-RES): 1.4
IC50 (MCF7): 84.9 µM

C=C1CC[C@H]2[C@@H](/C=C(\C)C(=O)[C@@]3(O)C[C@H](C)[C@H](OC(=O)c4ccccc4)[C@@H]3[C@H]1OC(=O)Cc1cccc3ccccc13)C2(C)C
Activity [1]: 11.1%
IC50 [2]: > 100 µM
Ratio EC50 (NCI/ADR-RES): 4
IC50 (MCF7): 4.16 µM

C=C1CC[C@H]2[C@@H](/C=C(\C)C(=O)[C@@]3(O)C[C@H](C)[C@H](O)[C@@H]3[C@H]1O)C2(C)C
Activity [1]: 7.3%
IC50 [2]: 59.6 µM
Ratio EC50 (NCI/ADR-RES): 3
IC50 (MCF7): 34 µM

C=C1CC[C@H]2[C@@H]([C@@H]3O[C@]4(C[C@H](C)[C@H](OC(=O)CCC)[C@@H]4[C@H]1OC(=O)CCC)C(=O)[C@H]3C)C2(C)C
Activity [1]: 7.7%
IC50 [2]: > 100 µM
Ratio EC50 (NCI/ADR-RES): 3
IC50 (MCF7): 19.1 µM

C=C1CC[C@H]2[C@@H](/C=C(\C)C(=O)[C@@]3(O)C[C@H](C)[C@H](O)[C@@H]3[C@H]1OC(=O)CC)C2(C)C
Activity [1]: 11.3%
IC50 [2]: 53.5 µM
Ratio EC50 (NCI/ADR-RES): 2.3
IC50 (MCF7): 32.1 µM

C=C1CC[C@H]2[C@@H](/C=C(\C)C(=O)[C@@]3(O)C[C@H](C)[C@H](O)[C@@H]3[C@H]1OC(=O)C(C)C)C2(C)C
Activity [1]: 10.1%
IC50 [2]: 66.3 µM
Ratio EC50 (NCI/ADR-RES): 3.2
IC50 (MCF7): 17 µM

C=C1CC[C@H]2[C@@H]([C@@H]3O[C@]4(C[C@H](C)[C@H](OC(=O)CCc5ccccc5)[C@@H]4[C@H]1OC(=O)CCc1ccccc1)C(=O)[C@H]3C)C2(C)C
Activity [1]: 6.9%
IC50 [2]: > 100 µM
Ratio EC50 (NCI/ADR-RES): 1.2
IC50 (MCF7): 46.8 µM

C=C1CC[C@H]2[C@@H](/C=C(\C)C(=O)[C@@]3(O)C[C@H](C)[C@H](OC(=O)Cc4cccc5ccccc45)[C@@H]3[C@H]1OC(=O)Cc1cccc3ccccc13)C2(C)C
Activity [1]: 10.1%
IC50 [2]: > 100 µM
Ratio EC50 (NCI/ADR-RES): 1.4
IC50 (MCF7): 13.4 µM

C=C1CC[C@H]2[C@@H](/C=C(\C)C(=O)[C@@]3(O)C[C@H](C)[C@H](O)[C@@H]3[C@H]1OC(=O)CCCCC)C2(C)C
Activity [1]: 9.1%
IC50 [2]: 46.1 µM
Ratio EC50 (NCI/ADR-RES): 3
IC50 (MCF7): 18.1 µM
EC50 [3]: 11.45 µM

C=C1CC[C@H]2[C@@H](/C=C(\C)C(=O)[C@@]3(O)C[C@H](C)[C@H](OC(=O)CCC)[C@@H]3[C@H]1OC(=O)CCC)C2(C)C
Activity [1]: 4%
IC50 [2]: 50.9 µM
Ratio EC50 (NCI/ADR-RES): 2.4
IC50 (MCF7): 18.5 µM
EC50 [3]: 14.49 µM

C=C1CC[C@H]2[C@@H](/C=C(\C)C(=O)[C@@]3(O)C[C@H](C)[C@H](OC(=O)CCCCC)[C@@H]3[C@H]1OC(=O)CCCCC)C2(C)C
Activity [1]: 5.8%
IC50 [2]: > 100 µM
Ratio EC50 (NCI/ADR-RES): 1.9
IC50 (MCF7): 47.1 µM
EC50 [3]: 18.51 µM

C=C1CC[C@H]2[C@@H](/C=C(\C)C(=O)[C@@]3(O)C[C@H](C)[C@H](O)[C@@H]3[C@H]1OC(=O)CCCC)C2(C)C
Activity [1]: 0.1%
IC50 [2]: 57.9 µM
Ratio EC50 (NCI/ADR-RES): 0.8
IC50 (MCF7): 13.1 µM

C=C1CC[C@H]2[C@@H](/C=C(\C)C(=O)[C@@]3(O)C[C@H](C)[C@H](O)[C@@H]3[C@H]1OC(=O)c1cccnc1)C2(C)C
Activity [1]: 10.3%
IC50 [2]: 19.3 µM
Ratio EC50 (NCI/ADR-RES): 2.3
IC50 (MCF7): 17.3 µM

C=C1CC[C@H]2[C@@H]([C@@H]3O[C@]4(C[C@H](C)[C@H](OC(=O)Cc5ccccc5)[C@@H]4[C@H]1OC(=O)Cc1ccccc1)C(=O)[C@@H]3C)C2(C)C
Activity [1]: 4%
IC50 [2]: 55 µM
Ratio EC50 (NCI/ADR-RES): 1.6
IC50 (MCF7): 28.5 µM

C=C1CC[C@H]2[C@@H](/C=C(\C)C(=O)[C@@]3(O)C[C@H](C)[C@H](OC(=O)CC)[C@@H]3[C@H]1OC(=O)CC)C2(C)C
Activity [1]: 4.6%
IC50 [2]: 45 µM
Ratio EC50 (NCI/ADR-RES): 2.8
IC50 (MCF7): 18.6 µM

C=C1CC[C@H]2[C@@H](/C=C(\C)C(=O)[C@@]3(O)C[C@H](C)[C@H](OC(=O)CC)[C@@H]3[C@H]1OC(=O)c1ccccc1)C2(C)C
Activity [1]: 12.1%
IC50 [2]: 63.3 µM
Ratio EC50 (NCI/ADR-RES): 8.2
IC50 (MCF7): 8.47 µM
EC50 [3]: 4.22 µM

C=C1CC[C@H]2[C@@H](/C=C(\C)C(=O)[C@@]3(O)C[C@H](C)[C@H](O)[C@@H]3[C@H]1OC(=O)/C=C/c1ccccc1)C2(C)C
Activity [1]: 9.1%
IC50 [2]: 58.8 µM
Ratio EC50 (NCI/ADR-RES): 2.7
IC50 (MCF7): 8.24 µM

C=C1CC[C@H]2[C@@H]([C@@H]3O[C@]4(C[C@H](C)[C@H](OC(=O)c5ccccc5)[C@@H]4[C@H]1OC(=O)c1ccccc1)C(=O)[C@H]3C)C2(C)C
Activity [1]: 4.3%
IC50 [2]: > 100 µM
Ratio EC50 (NCI/ADR-RES): 1.7
IC50 (MCF7): 34.9 µM
EC50 [3]: 20.49 µM

C=C1CC[C@H]2[C@@H](/C=C(\C)C(=O)[C@@]3(O)C[C@H](C)[C@H](O)[C@@H]3[C@H]1OC(=O)c1ccccc1)C2(C)C
Activity [1]: 7.5%
IC50 [2]: 55.3 µM
Ratio EC50 (NCI/ADR-RES): 1.5
IC50 (MCF7): 11.6 µM

C=C1CC[C@H]2[C@@H]([C@@H]3O[C@]4(C[C@H](C)[C@H](OC(=O)Cc5ccccc5)[C@@H]4[C@H]1OC(=O)Cc1ccccc1)C(=O)[C@H]3C)C2(C)C
Activity [1]: 11.6%
IC50 [2]: > 100 µM
Ratio EC50 (NCI/ADR-RES): 2.1
IC50 (MCF7): 28.5 µM

C=C1CC[C@H]2[C@@H](/C=C(\C)C(=O)[C@@]3(O)C[C@H](C)[C@H](OC(=O)CCc4ccccc4)[C@@H]3[C@H]1OC(=O)CCc1ccccc1)C2(C)C
Activity [1]: 6%
IC50 [2]: > 100 µM
Ratio EC50 (NCI/ADR-RES): 1.3
IC50 (MCF7): 28.7 µM

C=C1CC[C@H]2[C@@H](/C=C(\C)C(=O)[C@@]3(O)C[C@H](C)[C@H](O)[C@@H]3[C@H]1OC(=O)CC(C)C)C2(C)C
Activity [1]: 4.7%
IC50 [2]: 60.8 µM
Ratio EC50 (NCI/ADR-RES): 4.1
IC50 (MCF7): 14.8 µM

C=C1CC[C@H]2[C@@H](/C=C(\C)C(=O)[C@@]3(O)C[C@H](C)[C@H](OC(C)=O)[C@@H]3[C@H]1OC(C)=O)C2(C)C
Activity [1]: 4.7%
IC50 [2]: 41 µM
Ratio EC50 (NCI/ADR-RES): 4.1
IC50 (MCF7): 21.6 µM

C=C1CC[C@H]2[C@@H](/C=C(\C)C(=O)[C@@]3(O)C[C@H](C)[C@H](O)[C@@H]3[C@H]1OC(=O)CCc1ccccc1)C2(C)C
Activity [1]: 11.6%
IC50 [2]: 23.4 µM
Ratio EC50 (NCI/ADR-RES): 3.5
IC50 (MCF7): 11 µM

C=C1CC[C@H]2[C@@H](/C=C(\C)C(=O)[C@@]3(O)C[C@H](C)[C@H](O)[C@@H]3[C@H]1OC(C)=O)C2(C)C
Activity [1]: 7.1%
IC50 [2]: 80.7 µM
Ratio EC50 (NCI/ADR-RES): 1.9
IC50 (MCF7): 26.6 µM

C=C1CC[C@H]2[C@@H](/C=C(\C)C(=O)[C@@]3(O)C[C@H](C)[C@H](OC(=O)Cc4ccccc4)[C@@H]3[C@H]1OC(=O)Cc1ccccc1)C2(C)C
Activity [1]: 9.5%
IC50 [2]: 36.3 µM
Ratio EC50 (NCI/ADR-RES): 2.6
IC50 (MCF7): 8.93 µM

C=C1CCC(=C(C)C)[C@H]2C[C@@H](C)C(=O)[C@@]3(C[C@H](C)[C@H](OC(C)=O)[C@@H]3[C@H]1OC(C)=O)O2
Activity [1]: 2.4%
IC50 [2]: 65.2 µM
Ratio EC50 (NCI/ADR-RES): 1.9
IC50 (MCF7): 45.8 µM

C=C1CC[C@H]2[C@@H](/C=C(\C)C(=O)[C@@]3(O)C[C@H](C)[C@H](OC(=O)CC)[C@@H]3[C@H]1OC(=O)Cc1ccccc1)C2(C)C
Activity [1]: 9.3%
IC50 [2]: 76 µM
Ratio EC50 (NCI/ADR-RES): 8.1
IC50 (MCF7): 9.57 µM

C=C1CC[C@H]2[C@@H]([C@@H]3O[C@]4(C[C@H](C)[C@H](OC(=O)CCCCC)[C@@H]4[C@H]1OC(=O)CCCCC)C(=O)[C@H]3C)C2(C)C
Activity [1]: 6.8%
IC50 [2]: > 100 µM
Ratio EC50 (NCI/ADR-RES): 7
IC50 (MCF7): 48.1 µM

C=C1CC[C@H]2[C@@H](/C=C(\C)C(=O)[C@@]3(O)C[C@H](C)[C@H](O)[C@@H]3[C@H]1OC(=O)Cc1ccccc1)C2(C)C
Activity [1]: 9.6%
IC50 [2]: 42.9 µM
Ratio EC50 (NCI/ADR-RES): 7.4
IC50 (MCF7): 14.8 µM
